Results pooled from the literature.
Lines come from different studies, so protocols differ.
Target: Homeodomain-interacting protein kinase 4 (HIPK4, Homo sapiens, UniProt Q8NE63)
One construct used (Q8NE63 1-616): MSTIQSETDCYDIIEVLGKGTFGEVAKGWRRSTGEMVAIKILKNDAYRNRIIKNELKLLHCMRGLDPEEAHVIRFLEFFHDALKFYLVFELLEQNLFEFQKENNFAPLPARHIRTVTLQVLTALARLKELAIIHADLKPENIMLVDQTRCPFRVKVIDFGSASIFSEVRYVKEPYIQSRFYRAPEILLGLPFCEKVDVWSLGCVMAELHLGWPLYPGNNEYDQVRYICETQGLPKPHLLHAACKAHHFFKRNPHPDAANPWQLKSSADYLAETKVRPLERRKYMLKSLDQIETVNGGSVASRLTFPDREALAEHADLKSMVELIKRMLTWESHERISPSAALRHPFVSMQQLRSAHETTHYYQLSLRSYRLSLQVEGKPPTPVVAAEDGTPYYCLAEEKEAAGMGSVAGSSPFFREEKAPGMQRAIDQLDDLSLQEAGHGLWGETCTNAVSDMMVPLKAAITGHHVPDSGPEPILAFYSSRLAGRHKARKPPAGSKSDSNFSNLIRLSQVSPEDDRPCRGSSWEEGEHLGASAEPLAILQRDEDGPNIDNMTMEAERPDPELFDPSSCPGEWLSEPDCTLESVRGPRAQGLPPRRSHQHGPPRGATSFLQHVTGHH

| SMILES | effect on | action | method | tested at | quantity | result |
| --- | --- | --- | --- | --- | --- | --- |
| C#Cc1cc(-c2cc(Nc3nc(N[C@@H](C)c4ccc(F)cn4)ncc3Cl)n[nH]2)ccc1C=O | enzyme activity | inhibitor | – | 0.2 µM | inhibition | 4.92% |
| CO[C@@H]1[C@H](N(C)C(=O)c2ccccc2)C[C@H]2O[C@]1(C)n1c3ccccc3c3c4c(c5c6ccccc6n2c5c31)C(=O)NC4 | enzyme activity | inhibitor | – | 1 µM | inhibition | 23% |
| C1=C/COCc2cc(ccc2OCCN2CCCC2)Nc2nccc(n2)-c2cccc(c2)COC/1 | binding | – | – | 0.1 µM | remaining binding | 2.3% |
| CN1CCN(C(=O)c2ccc(NC(=O)Nc3ccc(N(C)c4ccnc(Nc5ccc(CS(C)(=O)=O)cc5)n4)cc3)cc2)CC1 | binding | – | competition with immobilised ligand | 1 µM | remaining binding | 74% |
| CC(C)S(=O)(=O)c1ccc2nccc(Nc3ccc4sc(C5CCCC5)nc4c3)c2c1 | enzyme activity | inhibitor | – | 1 µM | activity vs control | 98% |
| CC#CC(=O)N1CCC[C@H]1c1nc(-c2ccc(C(=O)Nc3ccccn3)cc2)c2c(N)nccn12 | enzyme activity | inhibitor | – | 1 µM | inhibition | 0% |
| CCCCC(=O)Nc1ccc(-c2ccc3ncn(CCC)c(=O)c3c2)cn1 | binding | – | competition with immobilised ligand | 0.5 µM | remaining binding | 66% |
| C[C@H]1CC[C@H](n2c3cnccc3c3cnc(Nc4ccc5c(n4)CCN(C(=O)CO)C5)nc32)CC1 | binding | – | competition with immobilised ligand | 1 µM | remaining binding | 56% |
